SENP1 inh = SENP1 (human) catalytic domain inhibition. AID 624204. recombinant SENP1 catalytic domain, CyPet-SUMO1-YPet FRET cleavage. Q9P0U3. inhibition, % at 10 µM. 360,000 tested, 0.21% active;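 active means inhibition at least 30% at 10 µM, raw YFP signal under a set limit, fluorescence ratio 0.5 to 1.5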
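Test system: human SENP1 catalytic domain; medium: Tris pH 8 buffer plus EDTA, NaCl, BME, BSA, NP40, catalase; incubation: 50 min reaction at room temperature; technique: FRET, CFP and YFP emission; controls: no-enzyme low control and enzyme-plus-DMSO high control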
Cardio protect = protects H9c2 cardiomyocytes from peroxide injury | H2O2 injury protection, ATPLite, 2 h | protection from H2O2 cell death, % at 20 µM | 360,000 tested, 0.63% active;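 active means compounds giving at least 50% protection of heart cells from peroxide-induced death in the single-dose screen, raw or plate-pattern-corrected value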
DSG3 Ab inh = blocks pemphigus antibody binding to human desmoglein-3; P32926; DSG3-coupled beads, scFv-anti-DSG3-GFP binding, flow cytometry; active compounds read low; binding (percent of control), % at 10 µM; 310,000 tested, 0.48% active; AID 588358;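 active means binding more than 3 SD below its plate's average and above zero; inconclusive means below that plate limit but binding exactly zero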;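 further: hits lower antibody fragment binding to DSG3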
Myeloid diff MLP = promotes myeloid progenitor differentiation | ER-HoxA9 myeloid progenitors, lysozyme-GFP differentiation, flow cytometry | calls only at 10 µM | 360,000 tested, 1% active | AID 624256;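 active means normalized GFP-positive differentiation at or above the plate's own cutoff, the solvent-only control mean plus 3 SD; inconclusive means no clear call, values can overlap the other calls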;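 further: cells exposed to compound for four days before flow analysis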
Granule exo inh = lytic granule exocytosis inhibition; AID 651702; inhibition, % at 10 µM; 360,000 tested, 0.66% active; TALL-104 LAMP-1 surface exposure, flow cytometry; cells stimulated with thapsigargin and PMA;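 active means inhibition above about 55%, limit read from the data; inconclusive means no clear call, values can overlap the other calls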
HNF4A DNA FP = change in binding of human HNF4 alpha to DNA | P41235 | HNF4a-FITC DNA binding, fluorescence polarization, 1 h | activity change, % at 10 µM | 360,000 tested, 0.3% active; in the data active means activity change above about 30%, passing the limit was not always enough
Target sequence (P41235 whole entry, looked up): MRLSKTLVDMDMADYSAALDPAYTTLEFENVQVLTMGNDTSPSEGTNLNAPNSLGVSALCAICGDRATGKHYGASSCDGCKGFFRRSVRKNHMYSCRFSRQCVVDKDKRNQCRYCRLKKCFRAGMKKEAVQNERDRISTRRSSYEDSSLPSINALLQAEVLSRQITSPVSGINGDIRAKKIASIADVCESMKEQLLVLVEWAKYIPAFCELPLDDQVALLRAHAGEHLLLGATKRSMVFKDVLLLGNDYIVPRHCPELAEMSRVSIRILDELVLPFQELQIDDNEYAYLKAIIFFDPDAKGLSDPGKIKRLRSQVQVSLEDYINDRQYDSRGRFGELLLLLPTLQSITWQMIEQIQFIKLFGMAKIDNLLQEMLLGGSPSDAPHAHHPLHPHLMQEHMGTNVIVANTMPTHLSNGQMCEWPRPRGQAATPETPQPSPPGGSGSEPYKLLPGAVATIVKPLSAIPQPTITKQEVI
Numbers stand for hits; – = inactive; ? = inconclusive; · = no result given; + = active, no number. An excerpt weighted towards active compounds, which were near 3% of everything screened.

SMILES	SENP1 inh	Cardio protect	DSG3 Ab inh	Myeloid diff MLP	Granule exo inh	HNF4A DNA FP
COC(=O)C1=C(C)N=c2s/c(=C/c3ccoc3)c(=O)n2C1c1ccccc1 (centres undefined)	–	–	–	–	–	45
CN(C)C(=S)NC(=O)C(c1ccccc1)c1ccccc1	–	–	-12	–	–	–
COc1ccc(/C=C/C(=O)N2CCN(c3ccccn3)CC2)cc1OC	–	–	–	·	–	–
CCCCn1c(SCC(=O)NC2CC2)nc2cc(C(=O)OC)ccc2c1=O	–	–	–	–	–	–
C=CCSc1nc2sc(C)c(C)c2c(=O)n1N	–	–	–	–	–	–
COc1cc(C(=O)NCCCc2nc3ccccc3n2Cc2cc(C)ccc2C)cc(OC)c1OC	–	–	–	–	–	37.0
c1cc(N2CCCCC2)nc(N2CCCCC2)n1	–	–	–	–	–	–
Cc1nn(C)c(C)c1N1C(=O)c2cccc3c(N)ccc(c23)C1=O	–	–	–	+	–	–
COc1cc(OC)nc(Nc2nc(C(N)Cc3ccc(F)cc3)cs2)n1 (centres undefined)	–	–	·	–	–	–
CC(C)(C)NC(=O)COc1ccc(CNCc2cccnc2)cc1	–	–	–	–	–	–
S=C(Nc1ccccc1)N1CCN(C2CCCCC2)CC1	–	–	–	+	–	–
O=C(C[C@H]1C/C=C\CC[C@H](Cc2ccc(F)cc2)C(=O)O[C@H](c2ccccc2)CNC1=O)N[C@H](CO)Cc1ccccc1	–	90.2	–	–	–	–
COc1ccc(OC)c(NC(=O)c2nc(-c3ccccc3)oc2C)c1	–	–	83	–	–	–
COc1ccc([C@H]2[C@H](C(=O)OC(C)(C)C)N3N=Cc4ccccc4C3C23C(=O)c2ccccc2C3=O)cc1OC (some centres undefined)	–	–	–	–	63	–
O=C(Cc1ccccc1)Nn1c(O)c(/C=C2\C=Nc3ccccc32)sc1=S	–	–	–	–	–	53.2
COc1ccccc1CNC(=O)C(CCSC)NS(=O)(=O)c1ccc2c(c1)oc(=O)n2C (centres undefined)	–	–	·	–	–	–
CC(C)c1ccc(NC(=O)Cc2c(C(=O)O)n(C)c3ccccc23)cc1	–	–	–	–	–	–
O=[N+]([O-])c1ccc2c(c1)/C(=N\O)c1ccccc1-2	–	–	·	–	–	–
CSc1nc2ccc(NC(=O)C3CC(=O)N(Cc4ccccc4)C3)cc2s1 (centres undefined)	–	–	–	+	–	–
COc1ccc(/C=N/Nc2cc(C)nc3ccccc23)cc1	–	–	–	–	60.3	–
CCCCNC(=O)CCC(=O)Nc1ccc2nc(N3CCCCC3)cc(C)c2c1	–	–	–	+	–	–
Cn1c(=O)oc2cc(S(=O)(=O)N3CCCC(C(=O)NCc4ccc5c(c4)OCO5)C3)ccc21 (centres undefined)	–	–	–	–	–	–
O=C(c1cc2ccccc2o1)N1CCN(S(=O)(=O)c2ccc(F)c(F)c2F)CC1	–	–	–	–	–	–
Cc1c(C(=O)N/N=C/c2cccnc2)sc(N)c1C#N	–	–	–	–	–	–
Cn1c(/C(C#N)=C/c2ccc(-c3ccc(S(N)(=O)=O)cc3)o2)nc2ccccc21	–	–	–	+	–	–
SMILES	SENP1 inh	Cardio protect	DSG3 Ab inh	Myeloid diff MLP	Granule exo inh	HNF4A DNA FP
CSc1nc2ccc(NC(=O)c3ccco3)cc2s1	–	–	–	–	–	–
O=C1NC(=O)C2(CCCC2C(=O)O)N1 (centres undefined)	–	–	–	–	–	–
CN(C)CCCN1C(=O)c2cccc3c(Br)ccc(c23)C1=O	–	–	–	–	–	–
O=c1c2ccccc2sn1-c1ccc(S(=O)(=O)N2CCCCC2)cc1	–	–	–	–	–	–
COc1ccc(-c2noc(N3CCCC(C(=O)Nc4cc(F)ccc4F)C3)n2)cc1 (centres undefined)	–	–	–	–	–	–
COc1ccc(Cl)cc1N(CC(=O)N1CCC(C)CC1)S(C)(=O)=O	–	–	81	–	–	–
COC(=O)c1cccnc1SCc1ccccc1	–	–	–	–	–	–
Cc1cc(C)nc(Nc2ncc(O)n2-c2ccc(C)c(C)c2)n1	–	–	–	–	–	–
COc1ccc2[nH]c(=O)c(CN(CCc3ccccc3)Cc3nnnn3CC3CCCO3)cc2c1 (centres undefined)	–	76	–	–	–	–
CCN(CC)c1ccc(-c2nn3c(-c4ccccc4OC)nnc3s2)cc1	–	–	–	?	80	–
CC(=O)NCCCc1nc2ccccc2n1Cc1cc(C)ccc1C	–	–	–	–	–	–
COC(=O)c1ccc(C(=O)OC)c(NC(=S)N2CCCC(CO)C2)c1 (centres undefined)	–	–	–	–	–	–
CC(OC(=O)c1ccc(OCC2CCCO2)cc1)C(=O)N(C)Cc1ccccc1 (centres undefined)	–	–	–	–	–	–
CCN1CCN(S(=O)(=O)c2ccc(C(=O)Nc3sc4c(c3C(N)=O)CCN(CC)C4)cc2)CC1	–	–	–	–	–	–
CC(=O)NN1C(=O)/C(=C/c2ccc(Br)o2)SC1=S	43	–	–	–	–	60
Cc1cc(NS(=O)(=O)c2cn(C)nc2C)no1	–	–	·	+	–	–
Cc1ccc(-c2nc(CS(=O)CC(=O)NCc3ccc(Cl)cc3)c(C)o2)cc1 (centres undefined)	–	–	–	–	–	–
C#CCOCCOCCOCCNc1nc(N2CCN(C(=O)C([C@@H](C)CC)n3cc(C(N)CC(C)C)nn3)CC2)nc(N2CCN(C(=O)[C@H](CCC(=O)O)n3cc(C(N)CC(C)C)nn3)CC2)n1 (some centres undefined)	–	–	–	–	76	–
Cc1cccc2sc(N(CCN(C)C)C(=O)/C=C/c3cccs3)nc12	–	–	–	–	–	–
CSc1ccccc1NC(=O)COc1nsnc1N1CCOCC1	–	–	–	+	–	–
O=C(N/N=C/c1ccncc1)c1ccc(COc2cccc3cccnc23)cc1	–	64	–	–	–	–
N#C/C(=C/c1ccc(O)c(O)c1)c1nc2ccccc2[nH]1	–	–	–	+	–	–
Cc1[nH]nc(N=CC2=C(O)CC(c3ccco3)CC2=O)c1-c1ccc(Cl)cc1 (centres undefined)	–	–	–	–	98	–
CCn1nnc2cc(C(=O)NCC(c3ccccc3OC)N(C)C)ccc21 (centres undefined)	–	–	–	–	–	–
Cc1nn(C)cc1S(=O)(=O)Nc1ccc2c(c1)OCCO2	–	–	–	–	–	–
COC(=O)N(C)C[C@H]1OCc2cnnn2CCCC(=O)N([C@H](C)CO)C[C@H]1C	–	–	·	–	–	–
O=C(CCC(=O)OCC(=O)c1ccccc1)Nc1cccc2cccnc12	–	–	8.4	–	–	–
O=C(Nc1ccccc1O)/C(=C\c1ccccc1)NC(=O)c1ccccc1	–	–	–	–	–	–
